KCNQ1 inh = inhibitors of human KCNQ1 potassium channel; P51787; CHO-K1 KCNQ1, FluxOR thallium flux fluorescence; hits give high values; B-score at 10 µM; 1.3% of 310,000 active;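 active = compounds whose thallium flux B-score, printed positive for inhibition, exceeds three library SD while starting fluorescence stays within three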;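 also: channel opened by potassium depolarization with thallium stimulus after 20 min compound exposure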
hERG protect = shields human hERG channel from block by proarrhythmic agents; Q12809; AID 1511; 0.51% of 310,000 active; activation (rescue from dofetilide block), less the hit threshold, % at 10 µM; CHO-hERG, FluxOR thallium flux, dofetilide IC70 present;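 active = activation above the mean of controls blocked by dofetilide plus 5 SD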;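 also: thallium influx through hERG after potassium depolarization seen as dye fluorescence rise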
Target sequence (Q12809 whole entry, looked up): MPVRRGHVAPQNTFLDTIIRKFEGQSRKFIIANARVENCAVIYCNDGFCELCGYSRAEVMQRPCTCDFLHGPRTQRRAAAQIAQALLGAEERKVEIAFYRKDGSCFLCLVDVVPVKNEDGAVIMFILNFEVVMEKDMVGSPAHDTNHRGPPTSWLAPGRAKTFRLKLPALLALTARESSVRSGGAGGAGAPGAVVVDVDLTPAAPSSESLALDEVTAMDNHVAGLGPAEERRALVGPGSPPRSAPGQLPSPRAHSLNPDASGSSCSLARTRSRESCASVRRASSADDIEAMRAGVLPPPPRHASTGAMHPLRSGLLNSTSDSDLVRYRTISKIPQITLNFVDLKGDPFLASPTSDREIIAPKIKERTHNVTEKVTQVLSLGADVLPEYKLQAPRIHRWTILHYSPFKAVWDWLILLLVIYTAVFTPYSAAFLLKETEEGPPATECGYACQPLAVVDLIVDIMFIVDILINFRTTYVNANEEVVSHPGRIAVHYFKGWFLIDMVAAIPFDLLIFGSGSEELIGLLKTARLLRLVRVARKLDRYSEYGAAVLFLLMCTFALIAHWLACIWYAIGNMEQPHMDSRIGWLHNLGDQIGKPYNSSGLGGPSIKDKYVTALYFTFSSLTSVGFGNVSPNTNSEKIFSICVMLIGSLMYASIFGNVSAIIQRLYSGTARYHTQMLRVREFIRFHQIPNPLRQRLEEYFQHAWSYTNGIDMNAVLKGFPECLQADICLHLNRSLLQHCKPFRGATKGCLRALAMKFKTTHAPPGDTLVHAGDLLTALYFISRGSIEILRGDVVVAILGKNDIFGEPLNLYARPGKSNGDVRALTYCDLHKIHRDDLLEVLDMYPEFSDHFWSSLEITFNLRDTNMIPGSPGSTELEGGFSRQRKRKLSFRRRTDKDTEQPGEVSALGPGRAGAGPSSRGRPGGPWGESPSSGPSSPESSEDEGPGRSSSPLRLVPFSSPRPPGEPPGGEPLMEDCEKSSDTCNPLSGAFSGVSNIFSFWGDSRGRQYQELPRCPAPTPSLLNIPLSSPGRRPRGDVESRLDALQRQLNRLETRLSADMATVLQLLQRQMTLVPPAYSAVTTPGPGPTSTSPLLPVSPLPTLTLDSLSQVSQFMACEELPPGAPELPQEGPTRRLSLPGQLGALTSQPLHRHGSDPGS
KCNQ1 act = potentiates or activates the human KCNQ1 potassium channel; 0.35% of 310,000 active; B-score at 10 µM; CHO-K1 KCNQ1, thallium flux FluxOR fluorescence; hits give high values; AID 2648;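 active = fluorescence ratio B-score, a plate-corrected score, at least three library SD, with initial intensity B-score within 5 SD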
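assay system = CHO-K1 cells stably expressing KCNQ1 | medium = assay buffer, equal DMSO in all wells | timing = 37 °C overnight plating, 90-min dark dye load, 20-min compound pretreatment | measured by = kinetic FluxOR thallium fluorescence, 10-s 1-Hz baseline, 110-s post-stimulus read | measure = fluorescence change relative to baseline, converted to B score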
KCNK9 block = human KCNK9 channel inhibition. Q9NPC2. HEK293 KCNK9, FluxOR thallium flux fluorescence; hits give low values. B-score at 10 µM. 1.2% of 310,000 active. AID 488922;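 active = ratio B-score over 3 SD below the library mean, with starting fluorescence within 5 SD of its mean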;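 also: negative B-score means less thallium flux so channel inhibition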
KCC2 mod = modulators of human KCC2 chloride dependent transport; Q9H2X9; KCC2 cells, thallium flux FluoZin-2 fluorescence; B-score of Tl+ flux slope (higher = more flux/activation; lower = inhibition) at 10 µM; 2.2% of 190,000 active; AID 1456;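 active = thallium flux slope and its plate-corrected score both differing from the plate sample mean at a set confidence after two filtering rounds, in either direction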;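 also: slope of fluorescence scaled to starting intensity during 10 to 20 s after thallium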
KCNK3 inh = human KCNK3 channel inhibition, primary screen; 0.84% of 340,000 active; AID 602410; CHO-KCNK3 thallium flux, FluxOR fluorescence; hits give low values; B-score at 10 µM;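 active = B-score under library mean minus 4 SD, starting fluorescence ratio at most library mean plus 5 SD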;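 also: more negative B-score means stronger inhibition of thallium flux through KCNK3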
KCC2 sec1 = confirmation of human KCC2 transport modulators; shares compounds with KCC2 mod; HEK293-KCC2, thallium flux, FluoZin2 fluorescence; hits give high values; AID 1713; 15% of 3,700 active; normalised thallium flux (F/F0 slope) at 10 µM;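 active = thallium flux slope above the same plate's solvent-only control mean plus 3 SD; inconclusive = the two replicate wells disagree; inactive = no significant difference from solvent-only control wells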
KCC2 bumet counter = thallium flux persisting under bumetanide in KCC2 cells, counter-screen secondary assay; HEK293-KCC2 + bumetanide/ouabain, thallium flux FluoZin2; hits give high values; shares compounds with KCC2 mod; normalized thallium flux at 10 µM; 49% of 3,700 active; AID 1714;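 active = thallium entry rate above the same plate's blocked-transporter control wells by more than 3 SD; inconclusive = the two repeat wells disagree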;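 also: raw slope of fluorescence over initial fluorescence between 10 and 20 s after thallium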
KCC2 sec2 = confirmation of human KCC2 transport modulators; 23% of 3,700 active; HEK293-KCC2, thallium flux FluoZin2 fluorescence; actives lie on both sides; F/F0 rise rate, 10–20 s post-thallium; normalized thallium flux at 10 µM; shares compounds with KCC2 mod;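 active = thallium flux slope more than 3 SD above or below the plate's solvent-only control mean, mostly below; inconclusive = the two repeat wells disagreed; inactive = no significant shift from solvent-only controls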
HEK293 Tl flux = counter-screen for KCC2 modulators: effect in parental HEK293 cells; shares compounds with KCC2 mod; thallium flux FluoZin2, ouabain; baseline-ratio fluorescence slope, 10–20 s after thallium; thallium flux rate (normalised fluorescence) at 10 µM; 46% of 3,700 active;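 active = thallium flux rate significantly above the same plate's solvent-only control wells, beyond their mean plus 3 SD; inconclusive = the two replicate wells gave conflicting results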
KCC2 ouabain = confirmation of human KCC2 modulators with ouabain; shares compounds with KCC2 mod; HEK293-KCC2, thallium flux FluoZin2 fluorescence; bidirectional: low = inhibitor, high = activator; raw Tl+ flux slope (below DMSO = inhibition, above = activation) at 10 µM; 48% of 3,700 active; AID 1717;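 active = thallium flux slope beyond 3 SD from same-plate DMSO control mean in most replicates, usually higher, sometimes lower; inconclusive = repeat tests gave conflicting results; inactive = no significant difference from controls in most replicates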;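 also: slope of initial-normalized fluorescence between seconds 10 and 20 after thallium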
HEK counter2 = counter-screen for KCC2 modulators: effect in parental HEK293 cells | thallium flux slope at 10 µM | shares compounds with KCC2 mod | thallium flux FluoZin-2 fluorescence slope | 33% of 3,700 active;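 active = thallium flux slope above the same plate's solvent-control mean plus 3 SD in both duplicate wells; inconclusive = duplicate wells that disagreed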;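 also: run without ouabain in cells lacking the KCC2 cotransporter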
Numbers stand for hits; 0 = inactive; ? = inconclusive; - = no result shown. The list is not random: actives were taken first. Their share in the collection is about 4.1%.

SMILES	KCNQ1 inh	hERG protect	KCNQ1 act	KCNK9 block	KCC2 mod	KCNK3 inh	KCC2 sec1	KCC2 bumet counter	KCC2 sec2	HEK293 Tl flux	KCC2 ouabain	HEK counter2
O=C(COc1coc(CN2CCc3ccccc32)cc1=O)Nc1ccccc1	0	0	0	0	-	0	-	-	-	-	-	-
O=c1[nH]c(C2CCCCC2)nc2ccccc12	0	0	0	0	0	0	-	-	-	-	-	-
CCC1(C(N)=O)CC2C=CC1C2 (configuration not stated)	-	-	-	-	-	0	-	-	-	-	-	-
COC(=O)CCN(C(=O)c1ccc(OC(C)=O)cc1)c1ccccn1	0	0	0	0	-3.8	0	0	0	0	0	0	0
c1ccc2sc(N3CCOCC3)nc2c1	0	0	0	0	0	0	-	-	-	-	-	-
COC(=O)C1=C(Nc2ccccc2NC(=O)c2ccccc2C(=O)O)CSC1	0	0	0	0	0	0	-	-	-	-	-	-
O=C(CN1CCN(c2ccccc2F)CC1)c1c[nH]c2ccc(F)cc12	0	0	0	0	-3.99	0	0	0.0108	0	?	0.0176	0
COc1ccc(-n2c(NC(=O)c3ccco3)c(C#N)c3nc4ccccc4nc32)cc1	0	0	0	0	0	0	-	-	-	-	-	-
CCC(=O)NC(=S)NNC(=O)COc1ccc(Br)cc1	0	0	0	0	7.6	0	0	0.019	0	0.018	?	0.015
Cc1cccc(CS(=O)(=O)c2ncc(CO)n2C)c1	0	0	0	0	-	0	-	-	-	-	-	-
CCOC(=O)NC(=O)CSc1ccc(C)cc1C	0	0	0	0	2.9	0	0	0	0	?	0	0
O=C(/C=C/c1ccccc1Cl)OCC(=O)c1ccc[nH]1	-	-	-	-	-	0	-	-	-	-	-	-
CCOC(=O)c1cc2c(nc1NC(=S)NCc1ccccc1)CCCC2	0	0	0	0	5.2	0	0	0.03	0.039	0.038	0.063	0.018
CCCOC(=O)C1=C(C)NC2=C(C(=O)CCC2)C1c1cc(OC)ccc1OC (configuration not stated)	0	0	0	0	0	0	-	-	-	-	-	-
CC(C)CNC(=S)N1CCC(Cc2ccccc2)CC1	0	0	0	0	-	0	-	-	-	-	-	-
O=C(N/N=C/c1ccc(Br)o1)c1cc([N+](=O)[O-])cc([N+](=O)[O-])c1	0	0	0	0	12	0	?	0.0238	0	0.00982	0.0263	?
CCn1nc(C(=O)OCC(=O)c2ccc(F)cc2)c2ccccc2c1=O	0	0	0	0	-5.4	0	0	0	0	?	?	0
Cc1csc(=O)n1CCC(=O)OCc1nnc(-c2ccc(Cl)cc2)o1	-	-	-	-	-	0	-	-	-	-	-	-
COc1ccc(N2C(=S)N=C(Nc3ccccc3)C23CCCCC3)cc1	0	0	0	0	23	0	?	0.026	0	0.014	0.029	0.012
O=C(COc1ccccc1/C=C1\SC(=O)NC1=O)Nc1ccc(F)cc1	0	0	0	0	-3.1	0	0	0	0	0	0.013	0
COc1ccc(C(=O)N/N=C/c2ccc(OC)c(COc3ccccc3)c2)cc1	0	0	0	0	-	0	-	-	-	-	-	-
CC(=O)c1cccc(NC(=O)CCc2nc3sc4c(c3c(=O)[nH]2)CCCC4)c1	0	0	0	0	-	0	-	-	-	-	-	-
CCOc1ccccc1N1C(=O)c2ccc(C(=O)Nc3cccnc3)cc2C1=O	0	0	0	0	-4.62	0	0	0	0	0	0	0
Cn1c(C(=O)Nc2ccc3c(c2)OCO3)cc2c(=O)n(C)c3ccccc3c21	0	0	0	0	0	0	-	-	-	-	-	-
O=C(O)Cc1ccc(NC(=S)Nc2cccc(Cl)c2Cl)cc1	0	0	0	0	9.6	0	0	0.01	0	0.014	?	0
SMILES	KCNQ1 inh	hERG protect	KCNQ1 act	KCNK9 block	KCC2 mod	KCNK3 inh	KCC2 sec1	KCC2 bumet counter	KCC2 sec2	HEK293 Tl flux	KCC2 ouabain	HEK counter2
CCOc1ccc2c(c1)C(=NNC(=O)c1ccncc1)c1cc(OCC)ccc1-2	0	0	0	0	30	0	0.015	0.033	0	0.018	0.079	0.012
O=C(C=Cc1ccccc1)c1cccs1	-	-	-	-	-	0	-	-	-	-	-	-
C/C(=N\NC(=S)NC1CCCCC1)c1cccs1	0	0	0	0	57	0	0	0.053	0.043	0.027	0.048	0.029
O=C(COc1cccc(C(F)(F)F)c1)NCC(c1cccs1)N1CCOCC1 (configuration not stated)	-	-	-	-	-	0	-	-	-	-	-	-
O=C(O)c1ccc(N2CC3CC(C2)c2cccc(=O)n2C3)c(NC(=S)Nc2ccc(Cl)cc2Cl)c1 (configuration not stated)	0	0	0	0	15	0	0	0.015	0	?	?	0
S=C(NCc1ccccn1)NN=Cc1ccccn1	-	-	-	-	-	0	-	-	-	-	-	-
Cc1cccc(-n2cc(CN3CCN(c4ccccn4)CC3)c(-c3cccc(F)c3)n2)c1	0	0	0	0	-	0	-	-	-	-	-	-
O=C(Nc1nc(-c2ccncc2)cs1)C1c2ccccc2Oc2ccccc21	0	0	0	0	0	0	-	-	-	-	-	-
S=C(NCCc1ccccc1)N/N=C/c1cccc(Cl)c1Cl	0	0	0	0	4.4	0	0	0.013	0.039	0.011	0.03	0
S=C(NC1CC1)N1CCN(C(=S)NC2CC2)CC1	0	0	0	0	-	0	-	-	-	-	-	-
O=C(COc1ccccc1)Nc1cccc(-c2nnc(-c3ccccc3)o2)c1	0	0	0	0	-	0	-	-	-	-	-	-
Fc1ccc2cc(-c3ccsc3)ncc2c1	-	-	-	-	-	0	-	-	-	-	-	-
Oc1ccccc1C(Nc1nccs1)c1ccc2cccnc2c1O (configuration not stated)	0	0	0	0	5	0	0	0.015	0	0.0086	?	0
Cc1ccc(Cl)cc1N1CCN(C(=O)c2ccccc2SCC(=O)N2CCCC2)CC1	-	-	-	-	-	0	-	-	-	-	-	-
O=C(NCc1ccco1)c1ccccc1NS(=O)(=O)c1ccc(Cl)s1	0	0	0	0	-	0	-	-	-	-	-	-

High-throughput results deposited in PubChem by several laboratories.
